Experiments:
[1] = molecular target: 5-hydroxytryptamine receptor 1B (Gorilla gorilla, UniProt Q9N2B7); assay: The compound was tested for CNS binding affinity towards 5-hydroxytryptamine 1B receptor from cloned gorilla membranes expressed in cultured HEK 293 cells; assay type: cell-based, HEK293
[2] = molecular target: T1, 5-hydroxytryptamine receptor 1A (Homo sapiens, UniProt P08908); assay: The compound was tested for CNS binding affinity towards 5-hydroxytryptamine 1A receptor from cloned Human membranes.
T1 sequence (P08908 whole entry): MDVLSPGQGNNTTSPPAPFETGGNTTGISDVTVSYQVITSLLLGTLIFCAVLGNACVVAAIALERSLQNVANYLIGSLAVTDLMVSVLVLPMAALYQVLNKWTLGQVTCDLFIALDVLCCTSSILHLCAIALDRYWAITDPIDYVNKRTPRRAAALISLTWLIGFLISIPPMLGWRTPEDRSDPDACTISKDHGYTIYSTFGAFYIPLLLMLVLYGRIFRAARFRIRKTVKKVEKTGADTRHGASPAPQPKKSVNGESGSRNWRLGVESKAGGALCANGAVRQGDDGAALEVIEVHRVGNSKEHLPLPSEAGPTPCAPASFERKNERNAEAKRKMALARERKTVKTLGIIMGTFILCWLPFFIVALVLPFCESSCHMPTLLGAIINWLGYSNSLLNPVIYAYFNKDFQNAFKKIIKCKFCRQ
Procedure, shortened: (§1)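 Radioligand binding on membranes from cloned human receptors (5-HT1A, 5-HT2A, D2, D4). Ki values reported.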

[3] = molecular target: T2, D(2) dopamine receptor (Homo sapiens, UniProt P14416); assay: The compound was tested for CNS binding affinity towards Dopamine receptor D2 from cloned Human membranes.; procedure, shortened: as §1
[4] = molecular target: T3, D(4) dopamine receptor (Homo sapiens, UniProt P21917); assay: The compound was tested for CNS binding affinity towards Dopamine receptor D4 from cloned Human membranes; Inactive
T3 sequence (P21917 whole entry): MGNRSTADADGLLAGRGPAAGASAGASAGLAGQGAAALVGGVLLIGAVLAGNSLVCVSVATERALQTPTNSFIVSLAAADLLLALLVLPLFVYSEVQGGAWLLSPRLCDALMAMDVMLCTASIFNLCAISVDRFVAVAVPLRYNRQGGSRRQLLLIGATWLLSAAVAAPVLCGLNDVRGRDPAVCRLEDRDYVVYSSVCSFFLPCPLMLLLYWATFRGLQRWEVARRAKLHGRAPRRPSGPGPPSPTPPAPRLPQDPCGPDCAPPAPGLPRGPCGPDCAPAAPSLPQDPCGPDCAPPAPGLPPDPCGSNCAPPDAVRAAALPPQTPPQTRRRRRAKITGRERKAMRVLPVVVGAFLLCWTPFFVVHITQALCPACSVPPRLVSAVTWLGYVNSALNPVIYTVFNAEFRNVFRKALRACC

[5] = molecular target: T4, 5-hydroxytryptamine receptor 2A (Homo sapiens, UniProt P28223); assay: The compound was tested for CNS binding affinity towards 5-hydroxytryptamine 2A receptor from cloned Human membranes.; procedure, shortened: as §1
[6] = molecular target: T1, 5-hydroxytryptamine receptor 1A; assay: The compound was tested for CNS binding affinity towards 5-hydroxytryptamine 1A receptor from cloned Human membranes; procedure, shortened: as §1
[7] = molecular target: T3, D(4) dopamine receptor; assay: The compound was tested for CNS binding affinity towards Dopamine receptor D4 from cloned Human membranes; procedure, shortened: as §1
[8] = molecular target: T2, D(2) dopamine receptor; assay: The compound was tested for CNS binding affinity towards Dopamine receptor D2 from cloned Human membranes; procedure, shortened: as §1
[9] = system: Cavia porcellus; assay: The compound (25umol/kg, sc) was tested for hypothermic response for 60 mins in Guinea pig; assay type: functional
Procedure, shortened: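 Guinea pigs received compound subcutaneously (doses 25–100 μmol/kg across groups), and body temperature change was read at 30 and 60 min after dosing. The hypothermic response is the difference in °C from vehicle-treated controls, reported as mean ± SEM (n = 4–5), with significance tested against vehicle.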

[10] = molecular target: T3, D(4) dopamine receptor; assay: The compound was tested for CNS binding affinity towards Dopamine receptor D4 from cloned Human membranes.; procedure, shortened: as §1
[11] = molecular target: T4, 5-hydroxytryptamine receptor 2A; assay: The compound was tested for CNS binding affinity towards 5-hydroxytryptamine 2A receptor from cloned Human membranes
[12] = system: Cavia porcellus; assay: The compound (50umol/kg, sc) was tested for hypothermic response for 30 mins in Guinea pig; assay type: functional
Procedure, shortened: (§2)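 Guinea pigs dosed subcutaneously. Body temperature change read at 30 and 60 min after dosing. Response given as the difference in °C from vehicle-treated controls, as mean ± SEM, n = 4-5 per group. Significance tested against vehicle.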

[13] = system: Cavia porcellus; assay: The compound (50umol/kg, sc) was tested for hypothermic response for 60 mins and in Guinea pig; assay type: functional; procedure, shortened: as §2
[14] = system: Cavia porcellus; assay: The compound (100umol/kg, sc) was tested for hypothermic response for 30 mins in Guinea pig; assay type: functional; procedure, shortened: as §2
[15] = system: Cavia porcellus; assay: The compound (25umol/kg, sc) was tested for hypothermic response for 30 mins in Guinea pig; assay type: functional; procedure, shortened: as §2
[16] = system: Cavia porcellus; assay: The compound (25umol/kg, sc) was tested for hypothermic response for 60 mins and in Guinea pig; assay type: functional; procedure, shortened: as §2
[17] = system: Cavia porcellus; assay: The compound (100umol/kg, sc) was tested for hypothermic response for 60 mins and in Guinea pig; assay type: functional; procedure, shortened: as §2

Sequence of 5-hydroxytryptamine receptor 1B (Q9N2B7 whole entry): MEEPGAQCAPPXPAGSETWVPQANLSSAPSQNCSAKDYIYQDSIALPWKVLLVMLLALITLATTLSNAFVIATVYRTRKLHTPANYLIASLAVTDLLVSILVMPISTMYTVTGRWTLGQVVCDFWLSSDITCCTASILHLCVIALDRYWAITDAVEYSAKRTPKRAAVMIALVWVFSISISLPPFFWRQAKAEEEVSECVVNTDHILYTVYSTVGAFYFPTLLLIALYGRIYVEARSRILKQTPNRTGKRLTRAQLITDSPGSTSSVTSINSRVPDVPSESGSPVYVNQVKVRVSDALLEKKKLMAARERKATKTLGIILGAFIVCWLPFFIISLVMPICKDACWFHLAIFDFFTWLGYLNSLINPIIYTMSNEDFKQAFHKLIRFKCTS
T4 sequence (P28223 whole entry): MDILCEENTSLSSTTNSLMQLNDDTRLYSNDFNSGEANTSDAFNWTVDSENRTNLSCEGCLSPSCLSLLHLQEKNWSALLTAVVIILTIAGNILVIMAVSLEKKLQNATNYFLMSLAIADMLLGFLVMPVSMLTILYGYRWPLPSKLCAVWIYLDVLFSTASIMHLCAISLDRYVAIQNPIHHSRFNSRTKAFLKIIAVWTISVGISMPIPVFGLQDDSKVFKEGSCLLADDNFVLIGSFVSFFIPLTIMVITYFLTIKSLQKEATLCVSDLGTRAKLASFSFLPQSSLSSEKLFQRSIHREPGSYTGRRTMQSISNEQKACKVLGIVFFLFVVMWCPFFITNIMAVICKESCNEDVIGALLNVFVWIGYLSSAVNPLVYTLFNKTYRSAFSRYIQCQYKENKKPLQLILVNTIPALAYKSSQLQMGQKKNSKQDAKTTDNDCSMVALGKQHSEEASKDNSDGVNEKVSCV
T2 sequence (P14416 whole entry): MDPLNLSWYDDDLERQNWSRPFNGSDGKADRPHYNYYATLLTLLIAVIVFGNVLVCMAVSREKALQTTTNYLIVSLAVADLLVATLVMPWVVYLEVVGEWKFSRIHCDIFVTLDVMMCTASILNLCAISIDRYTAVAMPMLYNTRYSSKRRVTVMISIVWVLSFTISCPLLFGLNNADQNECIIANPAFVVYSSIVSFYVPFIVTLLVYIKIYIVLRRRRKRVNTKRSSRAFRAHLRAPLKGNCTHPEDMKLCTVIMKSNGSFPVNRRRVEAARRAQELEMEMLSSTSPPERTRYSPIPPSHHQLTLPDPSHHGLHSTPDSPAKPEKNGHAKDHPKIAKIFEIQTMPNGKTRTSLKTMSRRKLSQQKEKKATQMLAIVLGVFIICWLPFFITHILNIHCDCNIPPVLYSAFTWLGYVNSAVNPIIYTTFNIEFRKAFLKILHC

Row | SMILES | Ki [1] | Ki [2] | Ki [3] | Ki [4] | other results
1 | COc1ccc(N2CCN(CC[C@H]3OCCc4cc(C(N)=O)ccc43)CC2)cc1 | 26 µM | > 3.36 µM | 0.386 µM |  | 
2 | CNC(=O)c1ccc2c(c1)CCO[C@@H]2CCN1CCN(c2ccc(OC)cc2)CC1 | 150 µM | > 3.36 µM | 0.158 µM | Not Active | Ki [5]: 0.586 µM
3 | CNS(=O)(=O)Cc1ccc2[nH]cc(CCN(C)C)c2c1 |  |  | > 0.218 µM | Not Active | Hypothermic effect [9]: -0.14
4 | COc1ccc(N2CCN(CCC3OCCc4ccccc43)CC2)cc1 (configuration not stated) | 7.24 µM | 0.899 µM | 1.43 µM |  | Ki [10]: 0.0024 µM; Ki [11]: 0.076 µM

More lines, in order of falling Ki [1], values ahead:

Row | Ki [1] | Ki [2] | Ki [3] | Ki [4] | SMILES | other results
5 | 5.86 µM |  |  |  | COc1ccc(N2CCN(CCC3OCCc4cc(C(N)=O)ccc43)CC2)cc1 (configuration not stated) | Ki [6]: 2.46 µM; Ki [7]: 1.05 µM; Ki [8]: 0.348 µM
6 | 5.78 µM | 1.09 µM | 0.241 µM |  | CNC(=O)c1ccc2c(c1)CCO[C@H]2CCN1CCN(c2ccc(OC)cc2)CC1 | Hypothermic effect [14]: -1.38 °C; Hypothermic effect [12]: -1.84 °C; Hypothermic effect [15]: -0.8 °C; Hypothermic effect [16]: -0.54 °C; Ki [10]: > 3.7 µM; Hypothermic effect [17]: -1.52 °C; Ki [11]: 0.168 µM; Hypothermic effect [13]: -2.34 °C
7 | 3.02 µM | 0.967 µM | 0.325 µM | Not Active | COc1ccc(N2CCN(CC[C@@H]3OCCc4cc(C(N)=O)ccc43)CC2)cc1 | Hypothermic effect [12]: -1.42 °C; Hypothermic effect [13]: -1.14 °C
